procasp7 counter: counter-screen for procaspase-3 activators: activators of human procaspase-7; P55210; recombinant procaspase-7, Ac-DEVD-pNA absorbance 405 nm; D23A/D198A/D206A triple mutant, cannot self-cleave; scale: DMSO 0, 5 µM enzyme 100; activation, % at 8.5 µM; actives 0.093% (n = 330,000); AID 463210;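 active = percent activation above the screen-wide mean plus 3 SD, cut at about 25% in these data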
Target sequence (P55210 whole entry D23A/D198A/D206A): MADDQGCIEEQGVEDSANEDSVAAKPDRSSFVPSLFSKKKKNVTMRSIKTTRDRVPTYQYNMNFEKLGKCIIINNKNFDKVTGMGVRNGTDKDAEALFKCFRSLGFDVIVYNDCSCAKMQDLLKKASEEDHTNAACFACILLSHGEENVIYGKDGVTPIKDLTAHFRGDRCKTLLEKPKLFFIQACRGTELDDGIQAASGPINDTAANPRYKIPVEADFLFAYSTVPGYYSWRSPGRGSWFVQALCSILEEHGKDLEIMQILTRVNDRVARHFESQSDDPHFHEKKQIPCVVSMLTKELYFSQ
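Detection: p-Nitroaniline absorbance at 405 nm, read at 0 and 120 min; system: Uncleavable procaspase-7 mutant enzyme; evaluation: % activation from two-timepoint absorbance difference, scaled to controls; times: 1 h enzyme–compound preincubation and 2 h substrate reaction, both 25 °C; buffer or medium: Zinc-free HEPES pH 7.4 with 300 mM NaCl, 0.01% Triton X-100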
procasp3 activ: activators of human procaspase-3; recombinant procaspase-3 D3A, Ac-DEVD-pNA absorbance 405 nm; activation, % at 8.5 µM; actives 0.11% (n = 330,000); AID 463141;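 active = activation above the mean of all tested compounds plus 3 SD, cut at about 21% in these data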;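 note: 0% = DMSO alone and 100% = DMSO wells spiked with extra 5 µM PC-3 D3A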
Target sequence (P42574 whole entry D9A/D28A/D175A): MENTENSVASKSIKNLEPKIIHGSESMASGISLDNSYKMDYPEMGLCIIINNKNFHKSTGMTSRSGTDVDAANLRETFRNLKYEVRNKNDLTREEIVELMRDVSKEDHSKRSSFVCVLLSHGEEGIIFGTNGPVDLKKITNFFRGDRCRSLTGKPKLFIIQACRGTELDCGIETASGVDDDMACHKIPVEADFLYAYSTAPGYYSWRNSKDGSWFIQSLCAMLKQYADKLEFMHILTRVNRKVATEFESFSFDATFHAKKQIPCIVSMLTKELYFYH
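material = Procaspase-3 D3A mutant | probe or stimulus = Ac-DEVD-pNA | compound = single dose, 8.5 µM nominal compound, 0.8% DMSO | timing = 1 h preincubation, 2 h reaction | measured by = 405 nm absorbance of p-nitroaniline, reads at 0 and 120 min | benchmarks = DMSO-only low control, 5 µM PC-3 D3A high control | repeats = singlicate, each compound tested once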
Neddylation inh: inhibitors of human cullin neddylation. P61081+Q13564. TR-FRET cullin neddylation, biochemical. calls only at 25 µM. actives 0.58% (n = 360,000). AID 651699; in the data active = inhibition above about 36%
KLK7 zymogen act: activates the human kallikrein-7 zymogen; purified proKLK7, EDANS-DABCYL substrate fluorescence; 100% is mature enzyme control, 0% vehicle; activation, % at 7 µM; actives 0.9% (n = 370,000); AID 652039;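 active = activation above the mean of all tested compounds plus 3 SD, computed per campaign excluding outliers beyond control limits, cut at about 13% in these data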
Neddyl inh conf: cullin neddylation inhibition, confirmation; TR-FRET cullin neddylation biochemical assay; shares compounds with Neddylation inh; actives 13% (n = 1,800); calls only at 25 µM; AID 652217; in the data active = inhibition above about 40%;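 note: neddylation substrate is the cullin 1 ring ligase complex with SKP2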
* marks the source's active call; other numbers are inactive results; i = inactive; . = no result shown; + = active, no number. Only some compounds are listed: those with a hit (about 1.6% of all), similar ones and a draw of the others.

SMILES	procasp7 counter	procasp3 activ	Neddylation inh	KLK7 zymogen act	Neddyl inh conf
CC(Oc1ccccc1)C(=O)Nc1cccc(-c2nc3ccccc3[nH]2)c1 (stereo not given)	-8	4	+	0	i
CSc1cccc(NC(=O)CCCOc2cc(=O)n(C)c3ccccc23)c1	.	.	i	0	.
OCCOc1ccc(CN2CCN(CCCc3ccccc3)C(CCO)C2)cc1 (stereo not given)	.	.	i	0	.
O=[N+]([O-])c1ccccc1/C=C/C=N/n1c(-c2cc(-c3ccccc3)n[nH]2)n[nH]c1=S	0	-6	+	1	i
N=c1oc2cc(O)ccc2cc1C(=O)Nc1ccccn1	-32	-29	.	.	.
CCCN(CCC)CCNC(=O)c1cc2c(=O)n(C)c3ccccc3c2n1C	4	7	+	1	.
Cc1cc(=O)oc2cc(OC(C)C(=O)NCc3ccccn3)ccc12 (stereo not given)	2	5	i	0	.
O=C(COc1ccccc1)NCc1nnc2c3ccccc3c(-c3ccccc3)nn12	3	0	i	0	.
COc1ccc2cc3cc(C(=O)N4CCCCCC4)oc3nc2c1	10	6	+	.	.
O=C1NCCc2c1[nH]c1ccccc21	-5	3	i	-1	.
O=S1(=O)N[C@H](c2ccccc2)COc2cc(Br)ccc21	.	.	.	0	.
O=C(CCn1cnc(-c2ccccc2)c1-c1ccccc1)N/N=C/c1ccc(O)cc1	1	3	i	-1	.
CC(C)CN1CN2Cc3cc(F)ccc3C2CS1(=O)=O (stereo not given)	.	.	.	0	.
CC(=O)c1ccc(-c2ccc(C(=O)NCC(c3ccc(F)cc3)N3CCOCC3)o2)cc1 (stereo not given)	9	0	+	4	+
COc1ccc(Cn2c(SC)nc3ccccc32)cc1[N+](=O)[O-]	8	8	i	0	.
COc1ccc(NC(=O)c2c[nH]c(=O)n(-c3ccc(C)c(C)c3)c2=O)cc1OC	5	7	i	0	.
O=C(NN1C(=O)c2ccccc2NC1c1cccnc1)c1ccccc1 (stereo not given)	3	-10	+	2	i
Cc1c(C(=O)NCC2CCCO2)oc2ccc3c(c12)C(=O)CC(C)(C)O3 (stereo not given)	0	-7	+	3	.
O=C(O)Cn1nc2c3c(cccc3c1=O)-c1ccccc1-2	-1	-2	+	4	i
COc1ccccc1-c1c(C)nn2c(N3CCC(C)CC3)cc(C)nc12	14	1	+	0	.
O=c1oc2ccccc2cc1-c1cn2cccnc2n1	-3	4	+	-4	+
CCOc1ccc(/C=N/NC(=O)c2cc3c(OC)cc(OC)cc3[nH]2)cc1OC	3	8	.	-4	.
Cc1ccc(C(=O)N/C(=C/c2ccc(-c3ccc(Br)cc3)o2)C(=O)NC2CCS(=O)(=O)C2)cc1 (stereo not given)	10	-18	+	7	i
CCc1cc2c(=O)[nH]c(-c3ccncc3)nc2s1	4	-13	+	-9	.
O=C(O)CCc1nc2ccccc2n(CCc2ccccc2)c1=O	1	2	i	1	.
SMILES	procasp7 counter	procasp3 activ	Neddylation inh	KLK7 zymogen act	Neddyl inh conf
CC1(C)Cc2c(sc(NC(=O)c3ccc4c(c3)OCCO4)c2C(N)=O)C(C)(C)N1	4	1	+	1	i
COc1ccc(N2CCc3c(C)nc4c(OC)cc(OC)cc4c32)cc1	-1	-2	i	1	.
CCc1nc(Nc2ccc(N3CCN(C(C)=O)CC3)cc2)c2oc3ccccc3c2n1	7	2	+	2	i
COC(=O)c1ccc(C#Cc2ccccc2)o1	3	1	+	-1	i
CCN(CC)S(=O)(=O)c1ccc(Cl)c(NC(=O)COC(=O)/C=C/c2ccc(O)c(OC)c2)c1	1	11	+	-2	i
Cc1c(C)c2ccc(OC(C)C(=O)NCCCN3CCOCC3)c(C)c2oc1=O (stereo not given)	4	3	+	2	i
O=C(/C=C(\Nc1ccc(Cl)c(Cl)c1)c1ccccc1)c1ccccc1	.	.	.	0	.
Cc1cccc(Oc2coc3cc(OC(=O)c4cccs4)ccc3c2=O)c1	4	-1	i	41*	.
O=c1[nH]c(/C(Cl)=C/c2cccc(F)c2)nc2cc(C(F)(F)F)ccc12	-1	11	+	0	i
CC(C)CN(CC(C)C)c1nc(N)c(C#N)c(CC#N)c1C#N	6	-3	+	-4	.
CCc1ccc(-c2ccc3nnc(SCC(N)=O)n3n2)cc1	-2	7	+	3	i
CC(c1ccccc1)n1cc(C(=O)NCCCN2CCCC2)nn1 (stereo not given)	.	.	.	0	.
COc1cc(/C=C/C(=O)NC(C)CCc2ccccc2)cc(OC)c1OC (stereo not given)	-2	5	+	0	i
COc1ccc(C(C(=O)N(C)C2CCCC2)N(Cc2ccc(F)cc2)C(=O)c2csc(N3CCOCC3)n2)cc1OC (stereo not given)	.	.	.	1	.
COc1ccc(/C=c2\s/c(=C(/C#N)C(=O)NCc3ccco3)n(-c3ccccc3)c2=O)cc1	-3	3	+	-2	i
CN=Cc1c(NC)nc2c(C)cccn2c1=O	15	7	+	5	+
CCc1c(C)c(C#N)c2nc3ccccc3n2c1NCC1CCCO1 (stereo not given)	1	-5	.	2	.
CC1=C(C#N)C(c2ccc(O)cc2)C2=C(CCCC2=O)N1 (stereo not given)	2	7	+	3	i
Cc1cccn2c(=O)c3cc(C(=O)N4CCN(Cc5ccccc5)CC4)sc3nc12	5	-7	+	-12	+
CN(C)c1cccc(C(=O)OCC(=O)N2CCc3ccccc3C2)c1	-1	-1	+	-1	i
COc1ccc(OC)c2[nH]c(=O)c(CCNC(C)=O)cc12	6	8	i	0	.
CC1(C)C2CCC1(CS(=O)(=O)NC1CCCC1)C(=O)C2 (stereo not given)	3	5	+	0	i
COc1ccc(CCn2c(=N)c(C(=O)NCCN3CCOCC3)cc3c(=O)n4cccc(C)c4nc32)cc1OC	-2	-6	i	1	.
CC(=O)C1(C(=O)Nc2cc(C)cc(C)c2)CC(c2ccccn2)=NO1 (stereo not given)	.	.	.	-1	.
CCC(=O)Nc1cccc(-c2cn3ccccc3n2)c1	-5	3	+	1	i
CCOC(=O)c1nn(-c2ccccc2C)c2nc(CC(C)C)c(C#N)c(=O)n12	9	1	+	1	i
O=c1[nH]c2cc3c(cc2cc1CN(Cc1cccs1)Cc1nnnn1Cc1ccco1)OCCO3	-19	-22	+	-8	i
COc1cc(/C=C/C(=O)NCc2ccccn2)cc(OC)c1OC	-5	8	+	1	i
COc1ccc(/C=N/Nc2nc(-c3cccnc3)nc3ccccc23)c(OC)c1	-9	-8	+	-4	+
CCOC(=O)/C(C#N)=C/Nc1ccccc1OC(F)(F)F	-4	-4	i	1	.

Compound activity: PubChem BioAssay, several laboratories
